What was measured:
[1] = Cytotoxicity against human KB-3-1 cells after 72 hrs by MTT assay; type: functional, cell-based; conditions: KB 3-1, 72 h
143B [2] = assay: Cytotoxicity against human 143B cells after 72 hrs by MTT assay; type: functional, cell-based
MCF7 = assay: Cytotoxicity against human MCF7 cells after 72 hrs by MTT assay; type: functional, cell-based; conditions: MCF7, 72 h
[3] = Cytotoxicity against human H460 cells after 72 hrs by MTT assay; type: functional, cell-based; conditions: NCI-H460, 72 h
[4] = Half life in human plasma by TLC; type: ADME, cell-free
Procedure, shortened: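 Freshly reconstituted lyophilized human plasma in 0.1 M phosphate buffer pH 7.4 (0.4 mL plasma solution plus 0.1 mL drug solution) incubated at 37 °C. Stopped as for the buffer test, proteins spun out at 3000 × g for 30 min, supernatant run on TLC. Half-life from first-order decay, three independent experiments; the ratio compares it with the buffer half-life.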

SW-620 = assay: Cytotoxicity against human SW620 cells after 72 hrs by MTT assay; type: functional, cell-based; conditions: SW-620, 72 h
[5] = Half life in 0.1 M phosphate buffer at pH 7.4 at 37 degC by TLC; type: physicochemical
Procedure, shortened: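 Compound incubated in 0.1 M phosphate buffer pH 7.4 at 37 °C with shaking for varying times. Stopped with 2.0 M acetate buffer (pH 5) and ethanol, then chilled on ice and analysed by TLC. Percent parent left relative to zero-time control plotted against time; t1/2 = ln2/k from decay rate constant; mean ± SD of three independent experiments.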

143B [6] = assay: Cytotoxicity against human thymidine kinase-deficient 143B cells after 72 hrs by MTT assay; type: functional, cell-based
143B [7] = assay: Ratio of IC50 for human thymidine kinase-deficient 143B cells to IC50 for human 143B cells; type: functional
Procedure, shortened: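 143B kept in EMEM with 10% FBS and 1% penicillin/streptomycin; the TK-deficient 143B/TK⁻ line kept in EMEM with 0.015 mg/mL 5-BrdU.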

Structure (SMILES)	half-life [4]	half-life [5]	IC50 [1]	IC50 (143B [2])	IC50 (MCF7)	IC50 [3]	IC50 (SW-620)	IC50 (143B [6])	Ratio IC50 (143B [7])
Cc1cn([C@H]2C[C@H](N=[N+]=[N-])[C@@H](COP(=O)(OCCS(=O)(=O)c3ccccc3)Oc3ccc(Cl)cc3)O2)c(=O)[nH]c1=O (some centres undefined)	0.35 h	0.79 h	21.4 µM	24.4 µM	25 µM	17.9 µM	61.3 µM	–	–
COc1ccc(OP(=O)(OCCS(=O)(=O)c2ccccc2)OC[C@H]2O[C@@H](n3cc(C)c(=O)[nH]c3=O)C[C@@H]2N=[N+]=[N-])cc1 (some centres undefined)	0.6 h	1.53 h	15.2 µM	20.2 µM	20.4 µM	12.3 µM	47.3 µM	25.3 µM	1.3
Cc1cn([C@H]2C[C@H](N=[N+]=[N-])[C@@H](COP(=O)(OCCS(=O)(=O)c3ccccc3)Oc3ccc(F)cc3)O2)c(=O)[nH]c1=O (some centres undefined)	0.37 h	1.08 h	23.3 µM	26.6 µM	26.2 µM	20.8 µM	64.5 µM	–	–
Cc1cn([C@H]2C[C@H](N=[N+]=[N-])[C@@H](COP(=O)(OCCS(=O)(=O)c3ccccc3)Oc3ccccc3)O2)c(=O)[nH]c1=O (some centres undefined)	0.45 h	1.22 h	21.7 µM	25.4 µM	25.3 µM	18.2 µM	62.1 µM	–	–
Cc1ccc(OP(=O)(OCCSc2ccccc2)OC[C@H]2O[C@@H](n3cc(C)c(=O)[nH]c3=O)C[C@@H]2N=[N+]=[N-])cc1 (some centres undefined)	20 h	12 h	–	–	–	–	–	–	–
Cc1cn([C@H]2C[C@H](N=[N+]=[N-])[C@@H](CO)O2)c(=O)[nH]c1=O [ZIDOVUDINE]	–	–	9.17 µM	12.2 µM	13.7 µM	6.81 µM	39.1 µM	148 µM	12.1
Cc1ccc(OP(=O)(OCCS(=O)(=O)c2ccccc2)OC[C@H]2O[C@@H](n3cc(C)c(=O)[nH]c3=O)C[C@@H]2N=[N+]=[N-])cc1 (some centres undefined)	0.6 h	1.32 h	27.1 µM	28.3 µM	28.2 µM	24.7 µM	71.7 µM	–	–
Cc1cn([C@H]2C[C@H](N=[N+]=[N-])[C@@H](COP(=O)(OCC(c3ccccc3)S(=O)(=O)c3ccccc3)OCC(c3ccccc3)S(=O)(=O)c3ccccc3)O2)c(=O)[nH]c1=O (some centres undefined)	0.51 h	2.16 h	9.82 µM	14.2 µM	14.1 µM	7.13 µM	42.2 µM	19.7 µM	1.2

Continued, in another order:

half-life [4]	half-life [5]	Structure (SMILES)	IC50 [1]	IC50 (143B [2])	IC50 (MCF7)	IC50 [3]	IC50 (SW-620)	IC50 (143B [6])	Ratio IC50 (143B [7])
4.21 h	13.6 h	Cc1cn([C@H]2C[C@H](N=[N+]=[N-])[C@@H](COP(=O)(OCC(C)S(=O)(=O)c3ccccc3)OCC(C)S(=O)(=O)c3ccccc3)O2)c(=O)[nH]c1=O (some centres undefined)	25.2 µM	27.4 µM	27.6 µM	23.7 µM	68.2 µM	–	–
0.4 h	1.09 h	Cc1ccc(S(=O)(=O)CCOP(=O)(OCCS(=O)(=O)c2ccc(C)cc2)OC[C@H]2O[C@@H](n3cc(C)c(=O)[nH]c3=O)C[C@@H]2N=[N+]=[N-])cc1	14.4 µM	19.6 µM	19.6 µM	11.3 µM	46.6 µM	–	–
0.23 h	0.71 h	Cc1cn([C@H]2C[C@H](N=[N+]=[N-])[C@@H](COP(=O)(OCCS(=O)(=O)c3ccccc3)OCCS(=O)(=O)c3ccccc3)O2)c(=O)[nH]c1=O	11 µM	16.3 µM	16.3 µM	7.59 µM	43 µM	–	–
0.02 h	0.07 h	Cc1cn([C@H]2C[C@H](N=[N+]=[N-])[C@@H](COP(=O)(OCCS(=O)(=O)c3ccc([N+](=O)[O-])cc3)OCCS(=O)(=O)c3ccc([N+](=O)[O-])cc3)O2)c(=O)[nH]c1=O	20.4 µM	23.1 µM	22.9 µM	15.2 µM	57 µM	–	–
1.77 h	5.42 h	CCC(CS(=O)(=O)c1ccccc1)OP(=O)(OC[C@H]1O[C@@H](n2cc(C)c(=O)[nH]c2=O)C[C@@H]1N=[N+]=[N-])OC(CC)CS(=O)(=O)c1ccccc1 (some centres undefined)	8.28 µM	11.5 µM	12.2 µM	5.13 µM	27.8 µM	13.3 µM	1.2
0.13 h	0.36 h	Cc1cn([C@H]2C[C@H](N=[N+]=[N-])[C@@H](COP(=O)(OCCS(=O)(=O)c3ccc(Cl)cc3)OCCS(=O)(=O)c3ccc(Cl)cc3)O2)c(=O)[nH]c1=O	7.84 µM	7.83 µM	9.46 µM	4.47 µM	11.6 µM	8.8 µM	1.1
1.35 h	3.56 h	Cc1cn([C@H]2C[C@H](N=[N+]=[N-])[C@@H](COP(=O)(OC(C)CS(=O)(=O)c3ccccc3)OC(C)CS(=O)(=O)c3ccccc3)O2)c(=O)[nH]c1=O (some centres undefined)	18.4 µM	22.5 µM	22.4 µM	14.6 µM	54.8 µM	–	–
70.1 h	279 h	Cc1cn([C@H]2C[C@H](N=[N+]=[N-])[C@@H](COP(=O)(OC(C)C(C)S(=O)(=O)c3ccccc3)OC(C)C(C)S(=O)(=O)c3ccccc3)O2)c(=O)[nH]c1=O (some centres undefined)	24.2 µM	26.4 µM	26.8 µM	22.2 µM	66.7 µM	–	–
0.55 h	1.44 h	COc1ccc(S(=O)(=O)CCOP(=O)(OCCS(=O)(=O)c2ccc(OC)cc2)OC[C@H]2O[C@@H](n3cc(C)c(=O)[nH]c3=O)C[C@@H]2N=[N+]=[N-])cc1	4.68 µM	5.45 µM	6.38 µM	1.71 µM	7.62 µM	5.16 µM	0.9

Reference: ChEMBL document CHEMBL3351351, “Synthesis and evaluation of sulfonylethyl-containing phosphotriesters of 3'-azido-3'-deoxythymidine as anticancer prodrugs” (Bioorg Med Chem, 2014)
